Measurements from ChEMBL document CHEMBL4402601, “Discovery of a Silicon-Containing Pan-Genotype Hepatitis C Virus NS5A Inhibitor” (J Med Chem, 2020).

How the values were obtained:
Hepatitis C virus [1] = assay: Antiviral activity against Hepatitis C virus subtype 1a H77 subgenomic replicon expressing NS5A infected in human HuH7 cells assessed as reduction in viral replication incubated for 3 days by luciferase reporter gene assay; assay type: functional, organism-based, Hepacivirus hominis; settings: subtype 1a H77, Huh-7, 72 h
Outline: (§1)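 HCV replicon cell assay; inhibition of replication read as decrease in luciferase signal. Percent inhibition computed at each compound concentration; EC50 (pM) from nonlinear regression fit to a 4-parameter logistic equation. Values are means of triplicate wells, with each experiment run at least twice.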

Hepatitis C virus [2] = assay: Antiviral activity against Hepatitis C virus subtype 1b Con1 subgenomic replicon expressing NS5A infected in human HuH7 cells assessed as reduction in viral replication incubated for 3 days by luciferase reporter gene assay; assay type: functional, organism-based, Hepacivirus hominis; settings: subtype 1b Con1, Huh-7, 72 h; outline: as §1
Hepatitis C virus [3] = assay: Antiviral activity against Hepatitis C virus subtype 3a subgenomic replicon expressing NS5A infected in human HuH7 cells assessed as reduction in viral replication incubated for 3 days by luciferase reporter gene assay; assay type: functional, organism-based, Hepacivirus hominis; settings: Huh-7, 72 h; outline: as §1
Hepatitis C virus [4] = assay: Antiviral activity against Hepatitis C virus subtype 6a subgenomic replicon expressing NS5A infected in human HuH7 cells assessed as reduction in viral replication incubated for 3 days by luciferase reporter gene assay; assay type: functional, organism-based, Hepacivirus hominis; settings: Huh-7, 72 h; outline: as §1
[5] = Metabolic stability in mouse liver microsomes assessed as compound remaining at 1 uM incubated for 60 mins by UPLC-MS/MS analysis; assay type: ADME, Microsome; settings: read-out: Stability
Outline: (§2)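 Pooled mouse, rat or human liver microsomes (0.5 mg/mL) with 1 μM compound, 1 mM NADPH, 5 mM MgCl₂ and 100 mM potassium phosphate pH 7.4. Pre-incubated 5 min at 37 °C, started with NADPH, then run 60 min at 37 °C. Quenched with ice-cold acetonitrile containing internal standard; parent remaining measured by UPLC-MS/MS.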

[6] = Metabolic stability in rat liver microsomes assessed as compound remaining at 1 uM incubated for 60 mins by UPLC-MS/MS analysis; assay type: ADME, Microsome; settings: read-out: Stability; outline: as §2
[7] = Metabolic stability in human liver microsomes assessed as compound remaining at 1 uM incubated for 60 mins by UPLC-MS/MS analysis; assay type: ADME, Microsome; settings: read-out: Stability; outline: as §2
Hepatitis C virus [8] = assay: Potency index, ratio of EC50 of to EC50 of compound for antiviral activity against Hepatitis C virus subtype 6a subgenomic replicon expressing NS5A infected in human HuH7 cells assessed as reduction in viral replication incubated for 3 days by luciferase reporter gene assay; assay type: functional, Hepacivirus hominis
[9] = Drug distribution in mouse plasma at 10 mg/kg, po incubated for 0.5 hrs by UPLC-MS/MS analysis; assay type: ADME, organism-based
Outline: (§3)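 Oral dosing in mice and rats; compound measured in plasma and liver by UPLC-MS/MS at each time point, n = 3 (mean ± SD). LPR is mean liver concentration divided by mean plasma concentration.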

[10] = Drug distribution in mouse plasma at 10 mg/kg, po incubated for 3 hrs by UPLC-MS/MS analysis; assay type: ADME, organism-based; outline: as §3
[11] = Drug distribution in mouse plasma at 10 mg/kg, po incubated for 24 hrs by UPLC-MS/MS analysis; assay type: ADME, organism-based; outline: as §3
[12] = Drug distribution in rat plasma at 10 mg/kg, po incubated for 0.5 hrs by UPLC-MS/MS analysis; assay type: ADME, organism-based; outline: as §3
[13] = Drug distribution in rat plasma at 10 mg/kg, po incubated for 3 hrs by UPLC-MS/MS analysis; assay type: ADME, organism-based; outline: as §3
[14] = Drug distribution in rat plasma at 10 mg/kg, po incubated for 8 hrs by UPLC-MS/MS analysis; assay type: ADME, organism-based; outline: as §3
[15] = Drug distribution in mouse liver at 10 mg/kg, po incubated for 0.5 hrs by UPLC-MS/MS analysis; assay type: ADME, organism-based; settings: read-out: Drug uptake; outline: as §3
[16] = Drug distribution in mouse liver at 10 mg/kg, po incubated for 3 hrs by UPLC-MS/MS analysis; assay type: ADME, organism-based; settings: read-out: Drug uptake; outline: as §3
[17] = Drug distribution in mouse liver at 10 mg/kg, po incubated for 24 hrs by UPLC-MS/MS analysis; assay type: ADME, organism-based; settings: read-out: Drug uptake; outline: as §3
[18] = Drug distribution in rat liver at 10 mg/kg, po incubated for 0.5 hrs by UPLC-MS/MS analysis; assay type: ADME, organism-based; settings: read-out: Drug uptake; outline: as §3
[19] = Drug distribution in rat liver at 10 mg/kg, po incubated for 3 hrs by UPLC-MS/MS analysis; assay type: ADME, organism-based; settings: read-out: Drug uptake; outline: as §3
[20] = Drug distribution in rat liver at 10 mg/kg, po incubated for 8 hrs by UPLC-MS/MS analysis; assay type: ADME, organism-based; settings: read-out: Drug uptake; outline: as §3
[21] = Ratio of drug distribution in mouse liver to drug distribution in mouse plasma measured after 0.5 hrs by UPLC-MS/MS analysis; assay type: ADME, cell-free; outline: as §3
[22] = Ratio of drug distribution in mouse liver to drug distribution in mouse plasma measured after 3 hrs by UPLC-MS/MS analysis; assay type: ADME, cell-free; outline: as §3
[23] = Ratio of drug distribution in mouse liver to drug distribution in mouse plasma measured after 24 hrs by UPLC-MS/MS analysis; assay type: ADME, cell-free; outline: as §3
[24] = Ratio of drug distribution in rat liver to drug distribution in rat plasma measured after 0.5 hrs by UPLC-MS/MS analysis; assay type: ADME, cell-free; outline: as §3
[25] = Ratio of drug distribution in rat liver to drug distribution in rat plasma measured after 3 hrs by UPLC-MS/MS analysis; assay type: ADME, cell-free; outline: as §3
[26] = Ratio of drug distribution in rat liver to drug distribution in rat plasma measured after 8 hrs by UPLC-MS/MS analysis; assay type: ADME, cell-free; outline: as §3

Row | SMILES | EC50 (Hepatitis C virus [1]) [pM] | EC50 (Hepatitis C virus [2]) [pM] | EC50 (Hepatitis C virus [3]) [pM] | EC50 (Hepatitis C virus [4]) [pM] | also measured
1 | COC(=O)N[C@H](C(=O)N1CCC[C@H]1C(=O)Nc1ccc([C@H]2CC[C@H](c3ccc(NC(=O)[C@@H]4CCCN4C(=O)[C@@H](NC(=O)OC)[C@@H](C)OC)cc3)N2c2cc(F)c(N3CC[Si](C)(C)CC3)c(F)c2)cc1)[C@@H](C)OC | 12 | 1.7 | 4.8 | 114 | –
2 | COC(=O)N[C@H](C(=O)N1CCC[C@H]1C(=O)Nc1ccc([C@@H]2CC[C@@H](c3ccc(NC(=O)[C@@H]4CCCN4C(=O)[C@@H](NC(=O)OC)C(C)C)cc3)N2c2ccc(C(C)(C)C)cc2)cc1)C(C)C [OMBITASVIR] | – | – | – | – | remaining at 1 h, 1 µM [5]: 63.5%; remaining at 1 h, 1 µM [6]: 73.5%; remaining at 1 h, 1 µM [7]: 82.5%
3 | COC(=O)N[C@H](C(=O)N1CCC[C@H]1c1nc2cc([C@@H]3CC[C@@H](c4cc5nc([C@@H]6CCCN6C(=O)[C@@H](NC(=O)OC)[C@@H](C)OC)[nH]c5cc4F)N3c3cc(F)c(N4CCC(c5ccc(F)cc5)CC4)c(F)c3)c(F)cc2[nH]1)[C@@H](C)OC | – | – | – | – | concentration at 0.5 h [9]: 414 ng/mL; concentration at 3 h [10]: 1540 ng/mL; concentration at 24 h [11]: 718 ng/mL; concentration at 0.5 h [12]: 103 ng/mL; concentration at 3 h [13]: 96.4 ng/mL; concentration at 8 h [14]: 30.1 ng/mL; concentration at 0.5 h [15]: 94 ng/g; concentration at 3 h [16]: 193 ng/g; concentration at 24 h [17]: 69.6 ng/g; concentration at 0.5 h [18]: 155 ng/g; concentration at 3 h [19]: 102 ng/g; concentration at 8 h [20]: 18.9 ng/g; Kp at 0.5 h [21]: 0.43; Kp at 3 h [22]: 0.39; Kp at 24 h [23]: 0.11; Kp at 0.5 h [24]: 1.5; Kp at 3 h [25]: 1.1; Kp at 8 h [26]: 0.63
4 | COC(=O)N[C@H](C(=O)N1CCC[C@H]1C(=O)Nc1ccc([C@H]2CC[C@H](c3ccc(NC(=O)[C@@H]4CCCN4C(=O)[C@@H](NC(=O)OC)[C@@H](C)OC)cc3)N2c2ccc(N3CC[Si](C)(C)CC3)c(F)c2)cc1)[C@@H](C)OC | 65 | 16 | 14 | 454 | –
5 | CC[Si](CC)(CC)c1ccc(N2[C@H](c3ccc(NC(=O)[C@@H]4CCCN4C(=O)[C@@H](NC(=O)OC)[C@@H](C)OC)cc3)CC[C@H]2c2ccc(NC(=O)[C@@H]3CCCN3C(=O)[C@@H](NC(=O)OC)[C@@H](C)OC)cc2)cc1 | 2.3 | 1 | 2 | 121 | Ratio EC50 (Hepatitis C virus [8]): 7
6 | CC[Si](CC)(CC)c1ccc(N2[C@H](c3ccc(NC(=O)[C@@H]4CCCN4C(=O)[C@@H](NC(=O)OC)C(C)C)cc3)CC[C@H]2c2ccc(NC(=O)[C@@H]3CCCN3C(=O)[C@@H](NC(=O)OC)C(C)C)cc2)cc1 | 11 | 2.8 | 5.8 | 817 | –
7 | COC(=O)N[C@H](C(=O)N1CCC[C@H]1C(=O)Nc1ccc([C@@H]2CC[C@@H](c3ccc(NC(=O)[C@@H]4CCCN4C(=O)[C@@H](NC(=O)OC)[C@@H](C)OC)cc3)N2c2ccc(N3CC[Si](C)(C)CC3)c(F)c2)cc1)[C@@H](C)OC | 12 | 2.9 | 6 | 242 | –
8 | COC(=O)N[C@H](C(=O)N1CCC[C@H]1C(=O)Nc1ccc([C@H]2CC[C@H](c3ccc(NC(=O)[C@@H]4CCCN4C(=O)[C@@H](NC(=O)OC)C(C)C)cc3)N2c2ccc(N3CC[Si](C)(C)CC3)c(F)c2)cc1)C(C)C | 0.8 | 0.5 | 51 | 831 | –

Continued, in another order:

Row | EC50 (Hepatitis C virus [1]) [pM] | EC50 (Hepatitis C virus [2]) [pM] | EC50 (Hepatitis C virus [3]) [pM] | EC50 (Hepatitis C virus [4]) [pM] | SMILES | also measured
9 | 0.8 | 0.4 | 8.8 | 182 | COC(=O)N[C@H](C(=O)N1CCC[C@H]1C(=O)Nc1ccc([C@@H]2CC[C@@H](c3ccc(NC(=O)[C@@H]4CCCN4C(=O)[C@@H](NC(=O)OC)C(C)C)cc3)N2c2ccc(N3CC[Si](C)(C)CC3)c(F)c2)cc1)C(C)C | –
10 | 0.9 | 0.4 | 11 | 88 | COC(=O)N[C@H](C(=O)N1CCC[C@H]1C(=O)Nc1ccc([C@@H]2CC[C@@H](c3ccc(NC(=O)[C@@H]4CCCN4C(=O)[C@@H](NC(=O)OC)C(C)C)cc3)N2c2cc(F)c(N3CC[Si](C)(C)CC3)c(F)c2)cc1)C(C)C | –
11 | 7.9 | 1.4 | 3 | 80 | COC(=O)N[C@H](C(=O)N1CCC[C@H]1C(=O)Nc1ccc([C@@H]2CC[C@@H](c3ccc(NC(=O)[C@@H]4CCCN4C(=O)[C@@H](NC(=O)OC)[C@@H](C)OC)cc3)N2c2ccc([Si](C)(C)C(C)(C)C)cc2)cc1)[C@@H](C)OC | Ratio EC50 (Hepatitis C virus [8]): 10
12 | 12 | 1.6 | 7 | 247 | COC(=O)N[C@H](C(=O)N1CCC[C@H]1C(=O)Nc1ccc([C@@H]2CC[C@@H](c3ccc(NC(=O)[C@@H]4CCCN4C(=O)[C@@H](NC(=O)OC)[C@@H](C)OC)cc3)N2c2ccc([Si](C)(C)C)cc2)cc1)[C@@H](C)OC | –
13 | 0.9 | 0.4 | 37 | 463 | COC(=O)N[C@H](C(=O)N1CCC[C@H]1C(=O)Nc1ccc([C@H]2CC[C@H](c3ccc(NC(=O)[C@@H]4CCCN4C(=O)[C@@H](NC(=O)OC)C(C)C)cc3)N2c2cc(F)c(N3CC[Si](C)(C)CC3)c(F)c2)cc1)C(C)C | –
